pKd: −log10 of the molar value. Square brackets hold non-standard residues; d marks the D form. Ends that are not written are not given here. * marks the point of attachment. FITC = O=C1OC2(c3ccc(O)cc3Oc3cc(O)ccc32)c2ccc(NC(=S)*)cc21; Palmitoyl = CCCCCCCCCCCCCCCC(=O)*; Aib = CC(C)(N)C(=O)O; Ahx = NCCCCCC(=O)O
Legend:
HSA = HSA (Homo sapiens, UniProt P02768); assay: Albumin binding affinity by surface plasmon resonance
[1] = Plasma stability test in human plasma with or without HSA; assay type: in vitro ADME
Outline: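 Albumin-depleted human plasma was prepared with a blue-dye albumin removal kit. Test peptides at a final 1 mg L−1 were incubated at 37 °C in human plasma with or without HSA. Samples were taken at time points from 0 to 144 h and analysed by LC-MS/MS.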

db/db mice [2] = assay: Oral glucose tolerance test; assay type: in vivo
Outline: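 Male db/db mice were fasted overnight and split into five groups. They received saline or test compound s.c. at 10, 30, 90 or 150 nmol kg−1, half an hour before an oral glucose load of 2.0 g kg−1. Blood glucose was read by handheld glucometer before and 15, 30, 60 and 120 min after the load. Data are mean ± SD with one-way ANOVA.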

GK rats = assay: Modified multiple OGTTs; assay type: in vivo
Outline: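 Male GK rats (purchased at 6–8 weeks) got one s.c. dose of saline, test compound (10, 30, 90 nmol kg−1) or a reference GLP-1 analog (90 nmol kg−1). Repeated oral glucose challenges followed, the first at 0.5 h after dosing. Glucose was read by glucometer. AUCs were taken for 0–2, 72–74 and 144–146 h, and the percent AUC reduction was calculated versus saline.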

db/db mice [3] = assay: Hypoglycemic duration test; assay type: in vivo; conditions: non-fasted db/db mice
Outline: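 Non-fasted db/db mice with free food and water got one s.c. dose of saline, a reference GLP-1 analog (90 nmol kg−1) or test compound (10, 30, 90 nmol kg−1). Tail-vein blood was sampled at 0, 0.5, 1, 2, 4, 8, 24, 36, 48, 72, 120, 168 and 216 h, with glucose by glucometer. Hypoglycemic duration was the time BGL stayed under 8.35 mmol L−1. Data are mean ± SD; one-way ANOVA.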

[4] = Pharmacokinetic study in rhesus monkey; assay type: in vivo; conditions: plasma, sc
Outline: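 Male rhesus monkeys received one s.c. dose of test compound at 10, 30 or 90 nmol kg−1. Blood was drawn pre-dose and at 1, 2, 4, 8, 24, 36, 48, 72, 96, 120, 144 and 168 h. Intact peptide and free GLP-1 (A8Aib) in plasma were quantified by LC-MS/MS.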

db/db mice [5] = assay: Chronic in vivo study, 8 weeks, db/db mice; conditions: for ALT / AST / HDL / LDL / LDL/HDL / TC / TG: db/db mice serum, 8 weeks twice-weekly s.c.; for decrease of OGTT AUC after 8 week treatment compared with day 0: n = 8
Outline: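 Male db/db mice (purchased at 6–8 weeks, housed six per cage, 12 h light–dark) got twice-weekly s.c. saline, a reference GLP-1 analog (90 nmol kg−1) or test compound (10, 30, 90 nmol kg−1) for eight weeks. Blood biochemical parameters were measured on an automatic biochemical analyzer. Pancreas was paraffin-embedded and H&E-stained. Data are mean ± SD; one-way ANOVA, P < 0.05.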

[6] = single s.c. 10 nmol kg^−1, n = 8
[7] = single s.c. 30 nmol kg^−1, n = 8
[8] = single s.c. 90 nmol kg^−1, n = 8

Chain of HSA (P02768 25-609): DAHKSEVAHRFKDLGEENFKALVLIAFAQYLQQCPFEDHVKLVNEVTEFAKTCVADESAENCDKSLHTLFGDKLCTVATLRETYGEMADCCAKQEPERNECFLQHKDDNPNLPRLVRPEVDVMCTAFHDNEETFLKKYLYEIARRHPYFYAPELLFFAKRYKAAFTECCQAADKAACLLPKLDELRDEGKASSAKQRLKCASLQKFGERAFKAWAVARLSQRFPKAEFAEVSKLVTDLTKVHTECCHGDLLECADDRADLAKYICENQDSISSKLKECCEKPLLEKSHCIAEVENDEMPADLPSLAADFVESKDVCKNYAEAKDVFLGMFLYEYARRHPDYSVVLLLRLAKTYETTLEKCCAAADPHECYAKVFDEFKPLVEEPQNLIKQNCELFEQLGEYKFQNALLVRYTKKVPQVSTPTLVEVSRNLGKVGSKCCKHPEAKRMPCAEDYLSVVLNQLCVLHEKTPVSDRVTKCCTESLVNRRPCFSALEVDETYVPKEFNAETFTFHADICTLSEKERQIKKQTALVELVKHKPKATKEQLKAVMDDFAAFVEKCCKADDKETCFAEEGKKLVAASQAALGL

{FITC-Ahx}-EYEEK(Palmitoyl)YEGGGGSGGGGSFNPRH[Aib]EGTFTSDVSSYLEGQAAKEFIAWLVKGRG (N-terminus assumed) [PES14]
k a (HSA; SPR, BIAcoT200 system, HSA): 14500 M⁻¹ s⁻¹
k d (HSA; SPR, BIAcoT200 system, HSA): 0.0101 s⁻¹
pKd (HSA; human, HSA (human serum albumin), surface plasmon resonance): 6.16
half-life at 1 mg L^−1 ([1]; human plasma with HSA): > 72 h
half-life at 1 mg L^−1 ([1]; human plasma without albumin (HSA-free)): 60.1 h
glucose AUC in OGTT (db/db mice [2]; single s.c. 90 nmol kg^−1, AUC0–120 min): 780.17 nmol/L/min
glucose AUC in OGTT (db/db mice [2]; single s.c. 150 nmol kg^−1, AUC0–120 min): 738.56 nmol/L/min
AUC-lowering percentage in third OGTT (144–146 h) versus placebo (GK rats; [6]): 22.1%
AUC-lowering percentage in third OGTT (144–146 h) versus placebo (GK rats; [7]): 31.0%
AUC-lowering percentage in third OGTT (144–146 h) versus placebo (GK rats; [8]): 44.7%
time hypoglycemic effects maintained (db/db mice [3]; single s.c. 10 nmol kg^−1): more than 120 h
decrease of BGL AUC for 0–192 h compared with saline (db/db mice [3]; [6]): 38.4%
time hypoglycemic effects maintained (db/db mice [3]; single s.c. 30 nmol kg^−1): > 168 h
decrease of BGL AUC for 0–192 h compared with saline (db/db mice [3]; [7]): 49.3%
duration for BGLs rebound over 8.35 mmol L^−1 (db/db mice [3]; [7]): 22.3 h
time hypoglycemic effects maintained (db/db mice [3]; single s.c. 90 nmol kg^−1): > 216 h
decrease of BGL AUC for 0–192 h compared with saline (db/db mice [3]; [8]): 65.0%
duration for BGLs rebound over 8.35 mmol L^−1 (db/db mice [3]; [8]): 50.8 h
time for BGLs to reach the normoglycemic value (db/db mice [3]; single s.c. 30 and 90 nmol kg^−1): ≤ 2 h
half-life ([4]; 10 nmol kg^−1): 62.6 h
half-life ([4]; 30 nmol kg^−1): 78.8 h
half-life ([4]; 90 nmol kg^−1): 95.1 h
ALT (db/db mice [5]; 10 nM kg^−1, mean ± SD n = 8): 59.2 ± 2.8 IU L^−1
AST (db/db mice [5]; 10 nM kg^−1, mean ± SD n = 8): 158 ± 12.2 IU L^−1
HDL (db/db mice [5]; 10 nM kg^−1, mean ± SD n = 8): 2.5 ± 0.6 mmol/L
LDL (db/db mice [5]; 10 nM kg^−1, mean ± SD n = 8): 1.6 ± 0.3 mmol/L
LDL/HDL (db/db mice [5]; 10 nM kg^−1, mean ± SD n = 8): 0.64 ± 0.19
TC (db/db mice [5]; 10 nM kg^−1, mean ± SD n = 8): 4.8 ± 0.6 mmol/L
TG (db/db mice [5]; 10 nM kg^−1, mean ± SD n = 8): 1.1 ± 0.1 mmol/L
ALT (db/db mice [5]; 30 nM kg^−1, mean ± SD n = 8): 55.0 ± 4.0 IU L^−1
AST (db/db mice [5]; 30 nM kg^−1, mean ± SD n = 8): 140 ± 9.9 IU L^−1
HDL (db/db mice [5]; 30 nM kg^−1, mean ± SD n = 8): 2.5 ± 0.5 mmol/L
LDL (db/db mice [5]; 30 nM kg^−1, mean ± SD n = 8): 1.4 ± 0.2 mmol/L
LDL/HDL (db/db mice [5]; 30 nM kg^−1, mean ± SD n = 8): 0.44 ± 0.15
TC (db/db mice [5]; 30 nM kg^−1, mean ± SD n = 8): 4.4 ± 0.3 mmol/L
TG (db/db mice [5]; 30 nM kg^−1, mean ± SD n = 8): 1.0 ± 0.7 mmol/L
area and number of pancreatic islets (db/db mice [5]; db/db mice, 8 weeks, H&E staining, compared with saline): increased
reduction of LDL/HDL ratio (db/db mice [5]; db/db mice, after 8 week exposure): up to 47%
insulin immunoreactivity (db/db mice [5]; db/db mice, chronic treatment 8 weeks, pancreas sections): preserved proper insulin immunoreactivity
decrease of OGTT AUC after 8 week treatment compared with day 0 (db/db mice [5]; db/db mice, twice-weekly s.c. 10 nmol kg^−1, 8 weeks): 17.1%
decrease of OGTT AUC after 8 week treatment compared with day 0 (db/db mice [5]; db/db mice, twice-weekly s.c. 30 nmol kg^−1, 8 weeks): 28.9%
decrease of OGTT AUC after 8 week treatment compared with day 0 (db/db mice [5]; db/db mice, twice-weekly s.c. 90 nmol kg^−1, 8 weeks): 58.2%
body weight gain, food intake and fat% (db/db mice [5]; db/db mice, twice-weekly s.c. 10, 30 and 90 nmol kg^−1, 56 days, vs saline): obviously reduction
